Data: ChEMBL document CHEMBL1157699, “New small-size peptides possessing antifungal activity” (Bioorg Med Chem, 2010)
Residues, ends and D or L forms follow the SMILES beside them.

Assays:
Cryptococcus neoformans [1] = test: Antifungal activity against Cryptococcus neoformans ATCC 32264 assessed as inhibition of fungal growth at 6.25 uM after 48 hrs by microbroth dilution method; type: functional; conditions: ATCC 32264, 48 h
Method in brief: (§1)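 Cryptococcus run by CLSI M-27 A2 microbroth dilution in RPMI-1640. Peptide was diluted from DMSO stock to final 200, 100, 50, 25, 12.5, 6.25 and 3.125 µM. Inoculum was 1–5 × 10^3 CFU/ml from 24 h, 35 °C Sabouraud-chloramphenicol slants. Incubation was 48 h at 35 °C, moist and dark. % inhibition was taken from OD405 against a DMSO-containing growth control. Amphotericin B served as the positive control; tests in duplicate.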

Cryptococcus neoformans [2] = test: Antifungal activity against Cryptococcus neoformans ATCC 32264 assessed as inhibition of fungal growth at 3.125 uM after 48 hrs by microbroth dilution method; type: functional; conditions: ATCC 32264, 48 h; method in brief: as §1
Cryptococcus neoformans [3] = test: Antifungal activity against Cryptococcus neoformans ATCC 32264 assessed as inhibition of fungal growth at 25 uM after 48 hrs by microbroth dilution method; type: functional; conditions: ATCC 32264, 48 h; method in brief: as §1
Cryptococcus neoformans [4] = test: Antifungal activity against Cryptococcus neoformans ATCC 32264 assessed as inhibition of fungal growth at 50 uM after 48 hrs by microbroth dilution method; type: functional; conditions: ATCC 32264, 48 h; method in brief: as §1
Cryptococcus neoformans [5] = test: Antifungal activity against Cryptococcus neoformans ATCC 32264 assessed as inhibition of fungal growth at 100 uM after 48 hrs by microbroth dilution method; type: functional; conditions: ATCC 32264, 48 h; method in brief: as §1
Cryptococcus neoformans [6] = test: Antifungal activity against Cryptococcus neoformans ATCC 32264 assessed as inhibition of fungal growth at 200 uM after 48 hrs by microbroth dilution method; type: functional; conditions: ATCC 32264, 48 h; method in brief: as §1
Cryptococcus neoformans [7] = test: Antifungal activity against Cryptococcus neoformans ATCC 32264 assessed as inhibition of fungal growth at 12.5 uM after 48 hrs by microbroth dilution method; type: functional; conditions: ATCC 32264, 48 h; method in brief: as §1
Candida albicans [8] = test: Antifungal activity against Candida albicans ATCC 10231 assessed as inhibition of fungal growth at 50 uM after 24 hrs by microbroth dilution method; type: functional; conditions: ATCC 10231, 24 h
Method in brief: (§2)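 CLSI M-27 A2 broth microdilution in RPMI-1640. Peptides were taken from DMSO stocks to final 200–3.125 µM (twofold series). Inoculum was 1–5 × 10^3 CFU/ml from 24 h Sabouraud-chloramphenicol slant cultures at 35 °C. Plates were incubated 24 h at 35 °C in a moist dark chamber. OD405 was read, and % inhibition was taken against a DMSO-matched growth control. Amphotericin B served as the positive control; duplicates.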

Candida albicans [9] = test: Antifungal activity against Candida albicans ATCC 10231 assessed as inhibition of fungal growth at 25 uM after 24 hrs by microbroth dilution method; type: functional; conditions: ATCC 10231, 24 h; method in brief: as §2
Candida albicans [10] = test: Antifungal activity against Candida albicans ATCC 10231 assessed as inhibition of fungal growth at 200 uM after 24 hrs by microbroth dilution method; type: functional; conditions: ATCC 10231, 24 h; method in brief: as §2
Candida albicans [11] = test: Antifungal activity against Candida albicans ATCC 10231 assessed as inhibition of fungal growth at 100 uM after 24 hrs by microbroth dilution method; type: functional; conditions: ATCC 10231, 24 h; method in brief: as §2
Candida albicans [12] = test: Antifungal activity against Candida albicans ATCC 10231 assessed as inhibition of fungal growth at 12.5 uM after 24 hrs by microbroth dilution method; type: functional; conditions: ATCC 10231, 24 h; method in brief: as §2
[13] = Toxicity in Poecilia reticulata assessed as mortality at 22.8 ug/ml after 96 hrs; type: organism-based; conditions: in vivo, read-out: Activity
Method in brief: (§3)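 Acute toxicity in guppy (P. reticulata): 10 fish per concentration held in jars with the test solution for 96 h. Peptide added from aqueous stock diluted in DMSO to the final concentration. Dead fish counted and removed every 24 h, and condition noted. Percent mortality recorded at 96 h. Two experiments, each in triplicate.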

Cryptococcus neoformans [14] = test: Antifungal activity against Cryptococcus neoformans ATCC 32264 assessed as inhibition of fungal growth after 48 hrs by microbroth dilution method; type: functional; conditions: ATCC 32264, 48 h; method in brief: as §1
Candida albicans [15] = test: Antifungal activity against Candida albicans ATCC 10231 assessed as inhibition of fungal growth after 24 hrs by microbroth dilution method; type: functional; conditions: ATCC 10231, 24 h; method in brief: as §2
[16] = Toxicity in Poecilia reticulata assessed as mortality at 22.8 ug/ml after 48 hrs; type: organism-based; conditions: in vivo, read-out: Activity; method in brief: as §3
[17] = Toxicity in Poecilia reticulata assessed as mortality at 22.8 ug/ml after 72 hrs; type: organism-based; conditions: in vivo, read-out: Activity; method in brief: as §3
[18] = Toxicity in Poecilia reticulata assessed as mortality at 22.8 ug/ml after 24 hrs; type: organism-based; conditions: in vivo, read-out: Activity; method in brief: as §3

Molecule | inhibition at 6.25 µM (Cryptococcus neoformans [1]) [%] | inhibition at 3.125 µM (Cryptococcus neoformans [2]) [%] | inhibition at 25 µM (Cryptococcus neoformans [3]) [%] | inhibition at 50 µM (Cryptococcus neoformans [4]) [%] | inhibition at 100 µM (Cryptococcus neoformans [5]) [%] | inhibition at 200 µM (Cryptococcus neoformans [6]) [%] | inhibition at 12.5 µM (Cryptococcus neoformans [7]) [%] | inhibition at 50 µM (Candida albicans [8]) [%] | inhibition at 25 µM (Candida albicans [9]) [%] | inhibition at 200 µM (Candida albicans [10]) [%] | inhibition at 100 µM (Candida albicans [11]) [%] | inhibition at 12.5 µM (Candida albicans [12]) [%] | mortality at 96 h, 22.8 ug/ml [13] [%] | MIC50 (Cryptococcus neoformans [14]) [µM] | MIC (Cryptococcus neoformans [14]; read-out: MIC100) [µM] | MIC50 (Candida albicans [15]) [µM] | MIC (Candida albicans [15]; read-out: MIC100) [µM] | mortality at 48 h, 22.8 ug/ml [16] [%] | mortality at 72 h, 22.8 ug/ml [17] [%] | mortality at 24 h, 22.8 ug/ml [18] [%]
C[C@H](N)C(=O)N[C@@H](C)C(=O)N[C@@H](C)C(=O)N[C@@H](C)C(N)=O (H-AAAA-NH2) | 12.4 | 5.93 | 20.4 | 17.3 | 24.6 | 25 | 11.8 | – | – | – | – | – | – | – | – | – | – | – | – | –
C[C@H](N)C(=O)N[C@@H](C)C(=O)N[C@@H](C)C(=O)N[C@@H](CCCCN)C(N)=O (H-AAAK-NH2) | 0 | 0 | 43 | 57.9 | 62 | 70.6 | 31.1 | – | – | – | – | – | – | – | – | – | – | – | – | –
CC[C@H](C)[C@H](NC(=O)[C@@H](N)CCCCN)C(=O)N[C@@H](CCC(N)=O)C(=O)N[C@@H](CCCNC(=N)N)C(N)=O (H-KIQR-NH2) | 21.2 | 20.9 | 26.9 | 30.9 | 44.1 | 47.6 | 25.1 | – | – | – | – | – | – | – | – | – | – | – | – | –
CC[C@H](C)[C@H](NC(=O)[C@H](CCC(N)=O)NC(=O)[C@@H](N)CCCCN)C(=O)N[C@@H](CCCCN)C(N)=O (H-KQIK-NH2) | 0 | 0 | 0 | 0 | 0 | 3.72 | 0 | – | – | – | – | – | – | – | – | – | – | – | – | –
C[C@H](NC(=O)[C@H](C)NC(=O)[C@H](C)NC(=O)[C@@H](N)CCCNC(=N)N)C(N)=O (H-RAAA-NH2) | 4.96 | 0 | 8.9 | 8.43 | 8.45 | 38.4 | 6.08 | – | – | – | – | – | – | – | – | – | – | – | – | –
C[C@H](NC(=O)[C@H](C)NC(=O)[C@@H](N)CCCNC(=N)N)C(=O)N[C@@H](CCCCN)C(N)=O (H-RAAK-NH2) | 14.1 | 0 | 39.1 | 67.5 | 69.7 | 78.6 | 26.3 | – | – | – | – | – | – | – | – | – | – | – | – | –
CC[C@H](C)[C@H](NC(=O)[C@H](C)NC(=O)[C@@H](N)CCCNC(=N)N)C(=O)N[C@@H](CCCCN)C(N)=O (H-RAIK-NH2) | 0 | 0 | 0 | 0 | 29.1 | 34.6 | 0 | – | – | – | – | – | – | – | – | – | – | – | – | –
CC[C@H](C)[C@H](NC(=O)[C@@H](NC(=O)[C@@H](N)CCCNC(=N)N)[C@@H](C)CC)C(=O)N[C@@H](CCCCN)C(N)=O (H-RIIK-NH2) | 14.5 | 8.74 | 20.9 | 11.5 | 39.7 | 42 | 12.6 | – | – | – | – | – | – | – | – | – | – | – | – | –
C[C@H](NC(=O)[C@H](CCC(N)=O)NC(=O)[C@@H](N)CCCNC(=N)N)C(=O)N[C@@H](CCCCN)C(N)=O (H-RQAK-NH2) | 0 | 0 | 0 | 0 | 0 | 0 | 0 | – | – | – | – | – | – | – | – | – | – | – | – | –
CC[C@H](C)[C@H](NC(=O)[C@H](CCC(N)=O)NC(=O)[C@@H](N)CCCNC(=N)N)C(=O)N[C@@H](CCCCN)C(N)=O (H-RQIK-NH2) | 19.9 | 12.2 | 17.5 | 18.4 | 36.6 | 55.4 | 11.2 | – | – | – | – | – | – | – | – | – | – | – | – | –
CC[C@H](C)[C@H](NC(=O)[C@H](CCC(N)=O)NC(=O)[C@@H](N)CCCNC(=N)N)C(=O)N[C@@H](CCCNC(=N)N)C(N)=O (H-RQIR-NH2) | 0 | 0 | 19.3 | 18.8 | 40.2 | 65.7 | 3.34 | – | – | – | – | – | – | – | – | – | – | – | – | –
C[C@@H]1[C@H](O)[C@@H](C)/C=C/C=C/C=C/C=C/C=C/C=C/C=C/[C@H](O[C@@H]2O[C@H](C)[C@@H](O)[C@H](N)[C@@H]2O)C[C@@H]2O[C@](O)(C[C@@H](O)C[C@@H](O)[C@H](O)CC[C@@H](O)C[C@@H](O)CC(=O)O[C@H]1C)C[C@H](O)[C@H]2C(=O)O [AMPHOTERICIN B] | 100 | 100 | 100 | 100 | 100 | 100 | 100 | 100 | 100 | 100 | 100 | 100 | – | – | – | – | – | – | – | –
CC(=O)N1CCN(c2ccc(OCC3COC(Cn4ccnc4)(c4ccc(Cl)cc4Cl)O3)cc2)CC1 (centres undefined) [KETOCONAZOLE] | 100 | 100 | 100 | 100 | 100 | 100 | 100 | 100 | 100 | 100 | 100 | 100 | – | – | – | – | – | – | – | –
H-NRRMKWKK-NH2 | – | – | 6.71 | 23.3 | 34.8 | 63.6 | 6.64 | 0 | 0 | 11 | 4.59 | 0 | – | – | – | – | – | – | – | –
H-RQWKKWWQWRR-NH2 | – | – | 100 | 100 | 100 | 100 | 66.2 | 100 | 67.9 | 100 | 100 | 35.7 | 0 | ≤ 12.5 | 25 | ≤ 25 | 50 | 0 | 0 | 0
